Results published in ChEMBL document CHEMBL2331084, “Synthesis and evaluation of oxime derivatives as modulators for amyloid beta-induced mitochondrial dysfunction” (Eur J Med Chem, 2013).

How the values were obtained:
HT-22 [1] = test: Inhibition of mPTP in mouse HT22 cells assessed as reduction in amyloid beta-induced mitochondrial membrane damage at 10 uM incubated for 10 mins prior to amyloid beta-challenge measured every 1 hr for 3 hrs by JC-1 based fluorometric analysis; type: cell-based; parameters: scale not given: the % may be the effect or the level left
Method in brief: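 HT-22 cells, 30,000 per well, seeded a day earlier, loaded with 7.5 μM JC-1 (final) in phenol red-free Opti-MEM for 1 h 15 min at 37 °C, then PBS-washed. Compound solution at 10 μM for 10 min at 37 °C, then amyloid beta 1–42 solution at 10 μM. Red (ex/em 530/580) and green (485/530) fluorescence read hourly for 3 h. Green/red ratio change normalised to vehicle as 100%.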

[2] = Ratio of drug uptake in brain to drug uptake in plasma in Sprague-Dawley rat at 10 mg/kg, iv; type: ADME, organism-based; parameters: dose 10 mg/kg, route intravenous; conditions: read-out: BPR
Method in brief: (§1)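 Male Sprague-Dawley rats given 10 mg/kg iv or orally. Brain-to-plasma concentration ratio taken 2 h after dosing. Concentrations measured by LC-MS/MS.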

HT-22 [3] = test: Neuroprotective activity against in mouse HT22 cells assessed as inhibition of amyloid beta-induced toxicity at 10 uM incubated for 10 mins prior to amyloid beta-challenge measured after 24 hrs by MTT assay; type: functional
Method in brief: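 HT-22 mouse hippocampal cells (DMEM, 10% FBS), 5000 per well, seeded a day before. Compound solution at 10 μM added 10 min before amyloid beta 1–42 solution at 10 μM, then 24 h at 37 °C. MTT 2 h, then acidified Triton/isopropanol for 1 h at RT, A570. Vehicle subtracted; % inhibition versus Aβ-treated vehicle; viability from wells without Aβ.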

[4] = Terminal half life in Sprague-Dawley rat at 10 mg/kg, po; type: ADME, organism-based; parameters: dose 10 mg/kg, route oral; conditions: in vivo, read-out: beta t1/2
Method in brief: (§2)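 Male Sprague-Dawley rats dosed 10 mg/kg iv (n = 3) or orally (n = 4). Carotid blood sampled at 0, 1 min (iv only), 5 min, 15 min, 0.5, 1, 2, 4, 6 and 8 h. Plasma analysed by LC-MS/MS after acetonitrile precipitation with internal standard (LLOQ 5 ng/mL). Parameters from non-compartmental analysis. Values are mean ± SD.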

[5] = AUC (0 to infinity) in Sprague-Dawley rat at 10 mg/kg, iv; type: ADME, organism-based; parameters: time infinity, dose 10 mg/kg, route intravenous; conditions: plasma
[6] = Clearance in Sprague-Dawley rat at 10 mg/kg, iv; type: ADME, organism-based; parameters: dose 10 mg/kg, route intravenous; conditions: in vivo; method in brief: as §2
[7] = Bioavailability in Sprague-Dawley rat at 10 mg/kg, po; conditions: in vivo
[8] = AUClast in Sprague-Dawley rat at 10 mg/kg, iv; type: ADME, organism-based; parameters: time 0 - last, dose 10 mg/kg, route intravenous; conditions: plasma
Method in brief: (§3)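 Male Sprague Dawley rats received 10 mg/kg intravenously (n = 3) or orally (n = 4). Blood was drawn via the carotid artery at 0, 1 min (IV only), 5 and 15 min, and 0.5, 1, 2, 4, 6 and 8 h. Plasma was precipitated with acetonitrile containing internal standard and analysed by LC–MS/MS (LLOQ 5 ng/mL). Parameters came from non-compartmental analysis; AUClast used the trapezoidal rule. Values are mean ± SD.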

[9] = Metabolic stability in rat plasma at 0.5 ug/ml after 2 hrs by LC/MS analysis; type: ADME, cell-free; conditions: read-out: Stability
Method in brief: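 Drug-free rat plasma spiked from acetonitrile stock to 0.5 μg/mL, held at 37 °C with shaking for 0, 15, 30, 60 and 120 min. Quenched with 2 volumes of acetonitrile containing carbamazepine internal standard, centrifuged, supernatant quantified by LC–MS/MS.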

[10] = Tmax in Sprague-Dawley rat at 10 mg/kg, po; type: ADME, organism-based; parameters: dose 10 mg/kg, route oral; conditions: in vivo; method in brief: as §2
HT-22 [11] = test: Inhibition of mPTP in mouse HT22 cells assessed as recovery in amyloid beta-suppressed ATP level at 5 uM incubated for 10 mins prior to amyloid beta-challenge measured for 7 hrs relative to control; type: cell-based; parameters: scale not given: the % may be the effect or the level left
Method in brief: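 HT-22 mouse hippocampal cells, grown in DMEM with 10% FBS at 37 °C and 5% CO2, were seeded the day before. Compound (10 µM solution) added 10 min before amyloid beta 1-42 (10 µM solution), then 7 h at 37 °C. Lysates normalised to equal protein by BCA, and ATP measured with a luciferase kit. % recovery is relative to the amyloid-treated vehicle. Viability is from ATP without amyloid beta.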

[12] = AUC (0 to infinity) in Sprague-Dawley rat at 10 mg/kg, po; type: ADME, organism-based; parameters: time infinity, dose 10 mg/kg, route oral; conditions: plasma
[13] = AUClast in Sprague-Dawley rat at 10 mg/kg, po; type: ADME, organism-based; parameters: time 0 - last, dose 10 mg/kg, route oral; conditions: plasma; method in brief: as §3
[14] = Terminal half life in Sprague-Dawley rat at 10 mg/kg, iv; type: ADME, organism-based; parameters: dose 10 mg/kg, route intravenous; conditions: in vivo, read-out: beta t1/2; method in brief: as §2
[15] = Clearance in Sprague-Dawley rat at 10 mg/kg, po; type: ADME, organism-based; parameters: dose 10 mg/kg, route oral; conditions: in vivo; method in brief: as §2
[16] = Cmax in Sprague-Dawley rat at 10 mg/kg, iv; type: ADME, organism-based; parameters: dose 10 mg/kg, route intravenous; conditions: in vivo; method in brief: as §2
[17] = Cytotoxicity against mouse […] cells assessed as cell viability at 5 uM; type: cell-based; conditions: HT22 cells, read-out: Activity
[18] = Cytotoxicity against mouse […] cells assessed as cell viability at 10 uM after 24 hrs by MTT assay; type: cell-based; conditions: read-out: Activity
[19] = Metabolic stability in human liver microsomes at 1 uM after 30 mins by LC/MS analysis; type: ADME, Microsome; conditions: read-out: Stability
Method in brief: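 Pooled human liver microsomes (0.5 mg/mL protein), compound at 1 μM, 1.2 mM NADPH, 100 mM phosphate pH 7.4, 37 °C with shaking for 30 min, in duplicate. Stopped with ice-cold acetonitrile containing internal standard, centrifuged, supernatant analysed by LC–MS/MS for % remaining.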

[20] = Cmax in Sprague-Dawley rat at 10 mg/kg, po; type: ADME, organism-based; parameters: dose 10 mg/kg, route oral; conditions: in vivo; method in brief: as §2
[21] = Apparent volume of distribution at steady state in Sprague-Dawley rat at 10 mg/kg, iv; type: ADME, organism-based; parameters: dose 10 mg/kg, route intravenous; conditions: in vivo, read-out: Vdss(app); method in brief: as §2
[22] = Ratio of drug uptake in brain to drug uptake in plasma in Sprague-Dawley rat at 10 mg/kg, po; type: ADME, organism-based; parameters: dose 10 mg/kg, route oral; conditions: read-out: BPR; method in brief: as §1

## CN1CCC(O/N=C/c2ccccc2OCc2ccc(Cl)c(Cl)c2)C1 (stereo not drawn)
HT-22 [1]
  Activity: 57%

## Clc1ccc(COc2ccccc2/C=N/OC2CCN(Cc3ccccc3)C2)cc1Cl (stereo not drawn)
[2]
  Kp: 14.6
HT-22 [3]
  inhibition at 10 µM: 149%
[4]
  half-life: 2.92 h
[5]
  AUC(0-inf): 6280 ng·h/mL
[6]
  clearance: 28.1 mL/min/kg
[7]
  bioavailability: 38.1%
[8]
  AUC(0-t): 5890 ng·h/mL
[9]
  remaining at 2 h, 0.5 ug/ml: 111%
[10]
  Tmax: 2 h
HT-22 [11]
  Activity: 104%
[12]
  AUC(0-inf): 2390 ng·h/mL
[13]
  AUC(0-t): 1960 ng·h/mL
[14]
  half-life: 2.35 h
[15]
  CL/F: 72.1 mL/min/kg
[16]
  Cmax: 44500 ng/mL
[17]
  viability at 5 µM: 83%
HT-22 [1]
  Activity: 41%
[18]
  viability at 24 h, 10 µM: 129%
[19]
  remaining at 0.5 h, 1 µM: 47.8%
[20]
  Cmax: 570 ng/mL
[21]
  Vd: 2.87 L/kg
[22]
  Kp: 0.29

## Clc1ccc(COc2ccccc2/C=N/OC2CCN(Cc3ccccc3)C2)c(Cl)c1 (stereo not drawn)
HT-22 [1]
  Activity: 61%

## CN1CCCC(O/N=C/c2ccccc2OCc2ccccc2)C1 (stereo not drawn)
HT-22 [11]
  Activity: 15%
[17]
  viability at 5 µM: 112%
HT-22 [1]
  Activity: 29%

## Fc1cccc(/C=N/OC2CN3CCC2CC3)c1 (stereo not drawn)
HT-22 [1]
  Activity: 92%

## Clc1cccc(COc2ccccc2/C=N/OC2CN3CCC2CC3)c1 (stereo not drawn)
HT-22 [1]
  Activity: 101%

## CN1CCCC(O/N=C/c2cccc(C(F)(F)F)c2)C1 (stereo not drawn)
HT-22 [1]
  Activity: 84%

## Clc1ccc(COc2ccccc2/C=N/OC2CN3CCC2CC3)c(Cl)c1 (stereo not drawn)
HT-22 [1]
  Activity: 69%

## FC(F)(F)c1ccccc1/C=N/OC1CN2CCC1CC2 (stereo not drawn)
HT-22 [1]
  Activity: 86%

## CC(C)N1CCC(O/N=C/c2ccccc2OCc2ccc(Cl)cc2Cl)C1 (stereo not drawn)
HT-22 [1]
  Activity: 61%

## COc1ccccc1/C=N/OC1CCN(C(C)C)C1 (stereo not drawn)
HT-22 [1]
  Activity: 55%

## CN1CCC(O/N=C/c2ccccc2OCc2cccc(F)c2)C1 (stereo not drawn)
HT-22 [11]
  Activity: 20%
[17]
  viability at 5 µM: 87%
HT-22 [1]
  Activity: 42%

## Brc1cccc(/C=N/OC2CN3CCC2CC3)c1 (stereo not drawn)
HT-22 [1]
  Activity: 95%
